# Experimental data as given in ChEMBL document CHEMBL4689842, “EUbOPEN Chemogenomics Library wave 1” (2021).
# System: Fibroblast
# Experiment: Multiplex assay against human fibroblast
# Format: toxicity, cell-based
# In short: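 Compound was added to live cells that had been stained at seeding with Hoechst33342, BioTracker Green Microtubule Cytoskeleton Dye, MitoTracker Red and Annexin V Alexa Fluor 680, and imaging followed on a CQ1 microscope at 37°C and 5% CO2. CellPathfinder machine-learning gating divided cells into Hoechst high-intensity objects or normal cells, normal cells into healthy, pyknosed or fragmented nuclei, and pyknosed cells into mitotic or apoptotic. Tubulin, mitochondrial-mass and membrane-permeability phenotypes are per cents of healthy-nucleus cells.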
# [1] = 12 h, 1 µM, compound concentration 1 uM, replicate 1
# [2] = 12 h, 1 µM, compound concentration 1 uM, replicate 2
# [3] = 12 h, 10 µM, compound concentration 10 uM, replicate 1
# [4] = 12 h, 10 µM, compound concentration 10 uM, replicate 2
# [5] = 24 h, 1 µM, compound concentration 1 uM, replicate 1
# [6] = 24 h, 1 µM, compound concentration 1 uM, replicate 2
# [7] = 24 h, 10 µM, compound concentration 10 uM, replicate 1
structure (smiles),measurement,setting,value
CC(C)c1cc(Nc2nc(N3CCC[C@H](N)C3)ncc2C(N)=O)cc(C(C)C)n1,Population Apoptotic (%),[1],57%
same,Population Fragmented Nuclei (%),[1],33%
same,Population Healthy Nuclei (%),[1],36%
same,Population Hoechst High Intensity Objects (%),[1],13%
same,Population Membrane Permeable-Phenotype (%),[1],22%
same,Population Mitochondria Different-Phenotype (%),[1],22%
same,Population Mitotic Cells (%),[1],42%
same,Population Normal (%),[1],86%
same,Population Pyknosed Nuclei (%),[1],30%
same,Population Tubulin-Different-Phenotype (%),[1],82%
same,Total Cell Count,[1],127
same,Population Apoptotic (%),[2],44%
same,Population Fragmented Nuclei (%),[2],12%
same,Population Healthy Nuclei (%),[2],75%
same,Population Hoechst High Intensity Objects (%),[2],9%
same,Population Membrane Permeable-Phenotype (%),[2],16%
same,Population Mitochondria Different-Phenotype (%),[2],92%
same,Population Mitotic Cells (%),[2],55%
same,Population Normal (%),[2],90%
same,Population Pyknosed Nuclei (%),[2],12%
same,Population Tubulin-Different-Phenotype (%),[2],96%
same,Total Cell Count,[2],82
same,Population Apoptotic (%),[3],59%
same,Population Fragmented Nuclei (%),[3],30%
same,Population Healthy Nuclei (%),[3],37%
same,Population Hoechst High Intensity Objects (%),[3],28%
same,Population Membrane Permeable-Phenotype (%),[3],34%
same,Population Mitochondria Different-Phenotype (%),[3],30%
same,Population Mitotic Cells (%),[3],40%
same,Population Normal (%),[3],71%
same,Population Pyknosed Nuclei (%),[3],31%
same,Population Tubulin-Different-Phenotype (%),[3],76%
same,Total Cell Count,[3],96
same,Population Apoptotic (%),[4],65%
same,Population Fragmented Nuclei (%),[4],19%
same,Population Healthy Nuclei (%),[4],31%
same,Population Hoechst High Intensity Objects (%),[4],14%
same,Population Membrane Permeable-Phenotype (%),[4],100%
same,Population Mitochondria Different-Phenotype (%),[4],93%
same,Population Mitotic Cells (%),[4],34%
same,Population Normal (%),[4],85%
same,Population Pyknosed Nuclei (%),[4],48%
same,Population Tubulin-Different-Phenotype (%),[4],100%
same,Total Cell Count,[4],55
same,Population Apoptotic (%),[5],48%
same,Population Fragmented Nuclei (%),[5],30%
same,Population Healthy Nuclei (%),[5],32%
same,Population Hoechst High Intensity Objects (%),[5],25%
same,Population Membrane Permeable-Phenotype (%),[5],17%
same,Population Mitochondria Different-Phenotype (%),[5],14%
same,Population Mitotic Cells (%),[5],51%
same,Population Normal (%),[5],74%
same,Population Pyknosed Nuclei (%),[5],36%
same,Population Tubulin-Different-Phenotype (%),[5],77%
same,Total Cell Count,[5],143
same,Population Apoptotic (%),[6],26%
same,Population Fragmented Nuclei (%),[6],10%
same,Population Healthy Nuclei (%),[6],68%
same,Population Hoechst High Intensity Objects (%),[6],5%
same,Population Membrane Permeable-Phenotype (%),[6],30%
same,Population Mitochondria Different-Phenotype (%),[6],96%
same,Population Mitotic Cells (%),[6],73%
same,Population Normal (%),[6],94%
same,Population Pyknosed Nuclei (%),[6],20%
same,Population Tubulin-Different-Phenotype (%),[6],94%
same,Total Cell Count,[6],77
same,Population Apoptotic (%),[7],63%
same,Population Fragmented Nuclei (%),[7],26%
same,Population Healthy Nuclei (%),[7],42%
same,Population Hoechst High Intensity Objects (%),[7],25%
same,Population Membrane Permeable-Phenotype (%),[7],17%
